Laboratory results published in ChEMBL document CHEMBL2040818, “Synthesis and in vitro evaluation of novel tetrazole embedded 1,3,5-trisubstituted pyrazoline derivatives as Entamoeba histolytica growth inhibitors” (Eur J Med Chem, 2012).

Tests used:
Entamoeba histolytica = assay: Antiamoebic activity against Entamoeba histolytica HM1:IMSS after 72 hrs by microdilution method; type: functional, organism-based; details: HM-1:IMSS
HepG2 = assay: Cytotoxicity against human HepG2 cells after 48 hrs by MTT assay; details: HepG2, 48 h
[1] = Selectivity index, ratio of IC50 for human HepG2 cells to IC50 for Entamoeba histolytica HM1:IMSS
[2] = Cytotoxicity against human HepG2 cells assessed as cell viability at 50 to 100 uM after 48 hrs by MTT assay
in vitro [3] = details: human, HepG2 cells
in vitro [4] = details: human, HepG2 cells; remark: listed apart in the source
[5] = Cytotoxicity against human HepG2 cells assessed as cell viability at 100 uM after 48 hrs by MTT assay; type: cell-based; details: read-out: Activity
Method in brief: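 HepG2 grown in DMEM, 10% heat-inactivated FBS, antibiotics, 37 °C, 5% CO2; 1.2 × 10^4 cells/well pre-grown 48 h, then exposed to compounds (3.13–100 µM; DMSO stocks diluted in medium) for 48 h at 37 °C; MTT read-out at 570 nm, reference 655 nm; viability as % of untreated control; triplicate, repeated thrice.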

Structure (SMILES)	IC50 (Entamoeba histolytica)	IC50 (HepG2)	Ratio IC50 [1]	viability at 48 h, 100 µM [2]	viability at 48 h, 3.13 µM (in vitro [3])	viability at 48 h, 25 µM (in vitro [4])	viability at 48 h, 100 µM [5]
Cc1ccc(C(=O)/C=C/c2ccccc2)cc1	4.83 µM	> 100 µM	>20.7	40%	95%	72%	
Cc1ccc(/C=C/C(=O)c2ccc(C)cc2)cc1 [4,4'-DIMETHYLCHALCONE]	4.19 µM	> 100 µM		40%	95%	72%	
COc1ccc(-c2nnnn2CC(=O)N2N=C(c3ccccc3)CC2c2ccc(Cl)cc2)cc1 (configuration not stated)	3.02 µM	80.4 µM	26.62	40%	95%	72%	
Cc1ccc(/C=C/C(=O)c2ccccc2)cc1	4.38 µM						
Cc1ccc(/C=C/C(=O)c2ccc(Cl)cc2)cc1	5.32 µM	92.6 µM	17.4	40%	95%	72%	
COc1ccc(-c2nnnn2CC(=O)N2N=C(c3ccc(Cl)cc3)CC2c2ccc([N+](=O)[O-])cc2)cc1 (configuration not stated)	4.89 µM	86.5 µM	17.68	40%	95%	72%	
COc1ccc(-c2nnnn2CC(=O)N2N=C(c3ccc(Cl)cc3)CC2c2ccc(Cl)cc2)cc1 (configuration not stated)	4.65 µM	80.3 µM	17.26	40%	95%	72%	
COc1ccc(/C=C/C(=O)c2ccccc2)cc1 [4-METHOXY CHALCONE]	5.93 µM	> 100 µM	>16.86	40%	95%	72%	
O=C(/C=C/c1ccccc1)c1ccc(Cl)cc1	6.96 µM	94.7 µM	13.6	40%	95%	72%	
COc1ccc(-c2nnnn2CC(=O)N2N=C(c3ccccc3)CC2c2ccccc2)cc1 (configuration not stated)	5.32 µM	85.3 µM	16.03	40%	95%	72%	
COc1ccc(-c2nnnn2CC(=O)N2N=C(c3ccc(C)cc3)CC2c2ccc(OC)cc2)cc1 (configuration not stated)	1.08 µM	> 100 µM	>92.59				≥ 68%
COc1ccc(/C=C/C(=O)c2ccc(Cl)cc2)cc1	5.1 µM	97.2 µM	19.05	40%	95%	72%	
COc1ccc(-c2nnnn2CC(=O)N2N=C(c3ccc(Cl)cc3)CC2c2ccc(C)cc2)cc1 (configuration not stated)	2.96 µM	92.6 µM	31.28	40%	95%	72%	
Cc1ccc(C(=O)/C=C/c2ccc(Cl)cc2)cc1	5.22 µM	74.2 µM	14.21	40%	95%	72%	
O=C(/C=C/c1ccc([N+](=O)[O-])cc1)c1ccc(Cl)cc1	6.18 µM	40.2 µM	6.5	40%	95%	72%	
COc1ccc(-c2nnnn2CC(=O)N2N=C(c3ccc(C)cc3)CC2c2ccc(Cl)cc2)cc1 (configuration not stated)	2.84 µM	98 µM	34.5	40%	95%	72%	

Structure (SMILES)	IC50 (Entamoeba histolytica)	IC50 (HepG2)	Ratio IC50 [1]	viability at 48 h, 100 µM [2]	viability at 48 h, 3.13 µM (in vitro [3])	viability at 48 h, 25 µM (in vitro [4])	viability at 48 h, 100 µM [5]
COc1ccc(-c2nnnn2CC(=O)N2N=C(c3ccc(Cl)cc3)CC2c2ccccc2)cc1 (configuration not stated)	3.15 µM	90.6 µM	28.76	40%	95%	72%	
COc1ccc(-c2nnnn2CC(=O)N2N=C(c3ccc(C)cc3)CC2c2ccc([N+](=O)[O-])cc2)cc1 (configuration not stated)	2.63 µM	> 100 µM	>38.02	40%	95%	72%	
COc1ccc(/C=C/C(=O)c2ccc(C)cc2)cc1	4.76 µM	> 100 µM	>21.01	40%	95%	72%	
COc1ccc(-c2nnnn2CC(=O)N2N=C(c3ccc(Cl)cc3)CC2c2ccc(OC)cc2)cc1 (configuration not stated)	2.63 µM	> 100 µM	>38.02	40%	95%	72%	
Cc1ccc(C(=O)/C=C/c2ccc([N+](=O)[O-])cc2)cc1	5.08 µM	85.6 µM	16.85	40%	95%	72%	
O=C(/C=C/c1ccc(Cl)cc1)c1ccccc1 [4-CHLORO CHALCONE]	7.32 µM	97.2 µM	13.27	40%	95%	72%	
Cc1ncc([N+](=O)[O-])n1CCO [METRONIDAZOLE]		> 100 µM	>55.55		95%		
O=C(/C=C/c1ccccc1)c1ccccc1 [CHALCONE]	12.9 µM	> 100 µM	>7.78	40%	95%	72%	
O=C(/C=C/c1ccc([N+](=O)[O-])cc1)c1ccccc1	6.02 µM	64.7 µM	10.74	40%	95%	72%	
COc1ccc(-c2nnnn2CC(=O)N2N=C(c3ccc(C)cc3)CC2c2ccccc2)cc1 (configuration not stated)	1.2 µM	> 100 µM	>83.33				≥ 68%
COc1ccc(-c2nnnn2CC(=O)N2N=C(c3ccccc3)CC2c2ccc([N+](=O)[O-])cc2)cc1 (configuration not stated)	3.68 µM	79.8 µM	21.68	40%	95%	72%	
O=C(/C=C/c1ccc(Cl)cc1)c1ccc(Cl)cc1 [4',4-DICHLOROCHALCONE]	5.86 µM	82.8 µM	14.13	40%	95%	72%	
COc1ccc(-c2nnnn2CC(=O)N2N=C(c3ccccc3)CC2c2ccc(OC)cc2)cc1 (configuration not stated)	1.16 µM	> 100 µM	>86.2				≥ 68%
COc1ccc(-c2nnnn2CC(=O)N2N=C(c3ccccc3)CC2c2ccc(C)cc2)cc1 (configuration not stated)	1.28 µM	> 100 µM	>78.12				≥ 68%
COc1ccc(-c2nnnn2CC(=O)N2N=C(c3ccc(C)cc3)CC2c2ccc(C)cc2)cc1 (configuration not stated)	0.86 µM	> 100 µM	>116.27				≥ 68%
